Laboratory results taken from ChEMBL document CHEMBL1123363, “(5-Amino-1,3-dimethyl-1H-pyrazol-4-yl)(2-fluorophenyl)methanones . A series of novel potential antipsychotic agents” (J Med Chem, 1986).

Columns and labels:
[1] = target: T1, Adenosine receptor A1 (Rattus norvegicus, UniProt P25099); assay: Binding affinity towards adenosine A1 receptor using [3H]- CHA
T1 sequence (P25099 whole entry): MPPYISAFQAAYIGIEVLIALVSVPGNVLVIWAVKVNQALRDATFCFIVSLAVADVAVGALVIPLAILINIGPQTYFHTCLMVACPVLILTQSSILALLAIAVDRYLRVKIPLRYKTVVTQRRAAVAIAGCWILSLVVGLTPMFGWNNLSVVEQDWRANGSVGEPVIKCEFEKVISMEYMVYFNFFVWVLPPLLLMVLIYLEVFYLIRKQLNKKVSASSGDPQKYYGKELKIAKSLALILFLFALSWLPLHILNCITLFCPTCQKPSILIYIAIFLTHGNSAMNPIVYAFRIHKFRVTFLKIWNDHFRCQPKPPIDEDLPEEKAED
Method in brief: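 Adenosine A1 binding in membranes of rat whole brain minus brain stem and cerebellum (male Long-Evans, 150–250 g), using [3H]-CHA at 1.0 nM final. Theophylline at 1 mM final was the reference. IC50 from four or five concentrations by nonlinear fit.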

[2] = Displacement of [3H]flunitrazepam from rat brain GABA-A benzodiazepine receptor
[3] = species: Mus musculus; assay: Ability to inhibit locomotor activity using ataxia test.; type: functional; conditions: read-out: MED
Method in brief: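 Male Swiss–Webster mice (20–30 g, unfasted), nine per dose in groups of three, dosed ip in 0.2% methocel (dose as parent compound) 1 h before testing. Ataxia was scored first on an inverted screen over 60 s as % of mice falling. […] ED50 from at least three doses.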

[4] = target: T2, Adrenergic receptor alpha-1 (Rattus norvegicus, UniProt P15823+P23944+P43140)
T2 sequence (P15823 whole entry): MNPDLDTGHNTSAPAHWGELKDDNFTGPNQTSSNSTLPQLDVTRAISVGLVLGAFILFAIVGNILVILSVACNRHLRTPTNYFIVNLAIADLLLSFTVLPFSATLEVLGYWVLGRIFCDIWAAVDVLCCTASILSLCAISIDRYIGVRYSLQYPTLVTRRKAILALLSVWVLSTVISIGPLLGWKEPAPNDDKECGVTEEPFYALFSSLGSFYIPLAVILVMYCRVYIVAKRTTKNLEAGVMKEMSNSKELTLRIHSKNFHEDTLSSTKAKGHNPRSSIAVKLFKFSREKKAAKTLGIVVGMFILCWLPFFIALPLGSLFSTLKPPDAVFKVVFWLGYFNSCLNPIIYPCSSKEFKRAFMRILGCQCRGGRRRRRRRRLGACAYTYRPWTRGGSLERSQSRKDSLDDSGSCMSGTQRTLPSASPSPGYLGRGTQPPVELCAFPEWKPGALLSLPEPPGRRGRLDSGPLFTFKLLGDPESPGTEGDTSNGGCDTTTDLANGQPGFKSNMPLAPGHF
T2 sequence (P23944 whole entry): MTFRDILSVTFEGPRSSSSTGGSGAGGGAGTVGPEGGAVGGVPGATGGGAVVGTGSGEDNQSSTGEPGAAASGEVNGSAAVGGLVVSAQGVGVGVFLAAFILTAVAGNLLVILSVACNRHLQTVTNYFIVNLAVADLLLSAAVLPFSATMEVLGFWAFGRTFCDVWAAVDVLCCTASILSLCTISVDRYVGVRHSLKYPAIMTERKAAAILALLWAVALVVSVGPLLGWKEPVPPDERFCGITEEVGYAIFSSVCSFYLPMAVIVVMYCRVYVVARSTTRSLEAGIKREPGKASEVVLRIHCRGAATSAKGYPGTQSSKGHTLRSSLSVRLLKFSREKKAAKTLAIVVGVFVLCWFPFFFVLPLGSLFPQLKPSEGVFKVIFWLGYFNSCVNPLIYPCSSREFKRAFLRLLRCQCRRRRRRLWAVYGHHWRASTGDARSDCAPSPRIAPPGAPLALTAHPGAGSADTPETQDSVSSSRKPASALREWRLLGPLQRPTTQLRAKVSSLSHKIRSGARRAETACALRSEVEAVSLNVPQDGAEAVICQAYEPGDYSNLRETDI
T2 sequence (P43140 whole entry): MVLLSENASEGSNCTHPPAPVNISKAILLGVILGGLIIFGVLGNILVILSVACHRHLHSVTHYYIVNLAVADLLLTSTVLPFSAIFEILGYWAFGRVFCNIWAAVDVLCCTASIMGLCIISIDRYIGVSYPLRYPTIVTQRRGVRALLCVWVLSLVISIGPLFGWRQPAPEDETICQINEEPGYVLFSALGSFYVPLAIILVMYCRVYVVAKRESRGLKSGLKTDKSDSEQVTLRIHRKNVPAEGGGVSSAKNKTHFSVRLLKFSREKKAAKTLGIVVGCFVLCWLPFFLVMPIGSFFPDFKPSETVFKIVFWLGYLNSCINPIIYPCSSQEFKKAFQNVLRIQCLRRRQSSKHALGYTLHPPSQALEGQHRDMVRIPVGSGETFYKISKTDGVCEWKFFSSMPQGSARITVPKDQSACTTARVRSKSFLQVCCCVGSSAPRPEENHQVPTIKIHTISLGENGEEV

[5] = tested on: Rattus norvegicus; assay: Compound was tested for its affect on the accumulation of the dopamine metabolite homovanillic acid (HAV) in the rat striatum at 25 mg/kg dose after peroral administration; type: functional; conditions: route oral
Method in brief: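 Male Long–Evans rats were dosed orally and decapitated 2 h later. Striatal HVA was isolated on Sephadex G-10 and measured spectrofluorometrically, expressed as % control ± SEM.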

Structure (SMILES) | IC50 [1] [µM] | IC50 [2] [µM] | minimal effective dose [3] [mg/kg] | IC50 [4] [µM] | Control [5] [%]
Cc1nn(C)c(N)c1C(=O)c1ccccc1F | > 10 | > 10 | < 10 | > 10 | –
CCN(CC)CC(=O)Nc1c(C(=O)c2ccccc2F)c(C)nn1C | > 10 | > 10 | 30 | – | 114.9
Cc1nn(C)c(NC(=O)CNCCCN2CCCCC2C)c1C(=O)c1ccccc1F (configuration not stated) | – | > 10 | 30 | > 10 | 95.8
